In ChEMBL document CHEMBL3272137, “Narcotic antagonists. Synthesis and evaluation of some subsituted 1,2,3,4,5,6-hexahydro-1,4:2,6-dimethano-3-benzazocines” (J Med Chem, 1977):
Calls of active or inactive are those of the source. The calls are words filed in the database; no cut-off is given here.

Legend:
Mus musculus [1] = experiment: Analgesic activity in sc dosed mouse assessed as inhibition of phenylquinone-induced writhing; assay type: functional
In short: (§1)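 Given subcutaneously as salts in aqueous solution, with doses expressed as free base. ED50 was derived by probit analysis of dose-response data using at least three dose levels and at least six animals per dose level.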

Mus musculus [2] = experiment: Narcotic antagonist activity in sc dosed mouse assessed as inhibition of oxymorphone-induced narcosis; assay type: functional; in short: as §1
Rattus norvegicus = experiment: Narcotic antagonist activity in sc dosed rat assessed as inhibition of morphine-induced analgesic activity by tail flick test; assay type: functional; in short: as §1
Mus musculus [3] = experiment: Toxicity in mouse assessed as tremor at 40 mg/kg, sc; assay type: organism-based; parameters: dose 40 mg/kg, route subcutaneous; details: in vivo
In short: (§2)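 Given subcutaneously as salts in aqueous solution, with dose expressed as free base.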

Mus musculus [4] = experiment: Narcotic antagonist activity in sc dosed mouse assessed as inhibition of oxymorphone-induced straub tail response; assay type: functional; in short: as §1
Mus musculus [5] = experiment: Toxicity in mouse assessed as convulsion at 80 mg/kg, sc; assay type: organism-based; parameters: dose 80 mg/kg, route subcutaneous; details: in vivo; in short: as §2
Mus musculus [6] = experiment: Analgesic activity in mouse assessed as inhibition of phenylquinone-induced writhing at 40 mg/kg, sc; assay type: functional, organism-based; parameters: dose 40 mg/kg; in short: as §2
Mus musculus [7] = experiment: Toxicity in mouse assessed as convulsion at 40 mg/kg, sc; assay type: organism-based; parameters: dose 40 mg/kg, route subcutaneous; details: in vivo; in short: as §2
Mus musculus [8] = experiment: Toxicity in mouse assessed as depression at 40 mg/kg, sc; assay type: organism-based; parameters: dose 40 mg/kg, route subcutaneous; details: in vivo; in short: as §2
Mus musculus [9] = experiment: Narcotic antagonist activity in mouse assessed as inhibition of oxymorphone-induced straub tail response at 40 mg/kg, sc; assay type: functional, organism-based; parameters: dose 40 mg/kg; in short: as §2

Row | Compound | ED50 (Mus musculus [1]) | ED50 (Mus musculus [2]) | ED50 (Rattus norvegicus) | Activity (Mus musculus [3]) | ED50 (Mus musculus [4]) | Activity (Mus musculus [5]) | inhibition (Mus musculus [6]) | Activity (Mus musculus [7]) | Activity (Mus musculus [8]) | inhibition (Mus musculus [9])
1 | C=CCN1CC[C@]23c4c5ccc(O)c4O[C@H]2[C@@H](O)C=C[C@H]3[C@H]1C5 [NALORPHINE] | 0.77 mg/kg | 0.58 mg/kg | 0.38 mg/kg | – | – | – | – | – | – | –
2 | C=CCN1C2CC3c4ccc(O)cc4C(CC)(C2)CC31 (stereo unspecified) | 20 mg/kg | 1 mg/kg | 3.3 mg/kg | Toxic | 8 mg/kg | Toxic | – | – | – | –
3 | CCC12CC3CC(c4ccc(O)cc41)C(C2)N3CC1CCC1 (stereo unspecified) | – | 5 mg/kg | 10 mg/kg | – | 15 mg/kg | Toxic | inactive | Toxic | – | –
4 | CC12CC3CC(c4ccc(O)cc41)C(C2)N3CC1CC1 (stereo unspecified) | – | 0.63 mg/kg | 0.64 mg/kg | – | 0.96 mg/kg | Toxic | Active | – | – | –
5 | CN1CC[C@]23c4c5ccc(O)c4O[C@H]2[C@@H](O)C=C[C@H]3[C@H]1C5 [MORPHINE] | 0.26 mg/kg | – | – | – | – | – | – | – | – | –
6 | CCC12CC3CC(c4ccc(O)cc41)C(C2)N3CCC1CC1 (stereo unspecified) | – | – | > 20 mg/kg | – | > 20 mg/kg | Toxic | Active | – | Toxic | –
7 | CCC12CC3CC(c4ccc(O)cc41)C(C2)N3 (stereo unspecified) | 12.9 mg/kg | – | – | – | – | Toxic | – | Toxic | – | inactive
8 | CCC12CC3CC(c4ccc(O)cc41)C(C2)N3C (stereo unspecified) | 24.3 mg/kg | – | – | – | – | Toxic | – | – | – | inactive
9 | CC12CC3CC(c4ccc(O)cc41)C(C2)N3CC1CCC1 (stereo unspecified) | – | – | – | – | – | Toxic | inactive | – | – | inactive
10 | CC12CC3CC(c4ccc(O)cc41)C(C2)N3 (stereo unspecified) | – | – | – | – | – | Toxic | – | – | – | –
11 | CN1C2CC3c4ccc(O)cc4C(C)(C2)CC31 (stereo unspecified) | 31.8 mg/kg | – | – | – | – | Toxic | – | – | – | inactive
12 | CC(C)=CCN1CC[C@]2(C)c3cc(O)ccc3C[C@H]1[C@H]2C [(+)-PENTAZOCINE] | 3.7 mg/kg | 10.1 mg/kg | – | – | 12 mg/kg | – | – | – | – | –
13 | CCC12CC3CC(c4ccc(O)cc41)C(C2)N3CC1CC1 (stereo unspecified) | – | 0.32 mg/kg | 0.44 mg/kg | – | 2.24 mg/kg | Toxic | Active | – | – | –
14 | CC12CC3CC(c4ccc(O)cc41)C(C2)N3CCC1CC1 (stereo unspecified) | – | – | – | – | – | Toxic | inactive | – | – | inactive
